The values below come from ChEMBL document CHEMBL1123215, “Arginine-vasopressin analogues with high antidiuretic/vasopressor selectivity. Synthesis, biological activity, and receptor binding affinity of arginine-vasopressin analogues with substitutions in positions 1, 2, 4, 7, and 8” (J Med Chem, 1986).

In assay [1] the target is Vasopressin V1 receptor (Rattus norvegicus, UniProt P48974+P30560). As to the kind of experiment: Binding affinity against plasma membrane from rat liver. The gist of the method:
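Rat liver plasma membranes, competition against [3H]AVP, 30 min incubation, bacitracin (1 mg/mL) in standard medium. Apparent KD and slope factor b from weighted nonlinear least-squares logistic fit of displacement curves; mean ±SE of two experiments.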

For assay [2], the target named is Vasopressin V2 receptor (Bos taurus, UniProt P48044). As to the kind of experiment: Binding affinity against plasma membrane from bovine kidney inner medulla. The assay is classed as tissue-based. The gist of the method: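 Competition binding with [3H]AVP to plasma membranes, 30 min incubation; for rat liver membranes the standard medium included bacitracin (1 mg/mL). Apparent KD and slope factor b from weighted nonlinear least-squares fit of displacement curves to logistic curves; [3H]AVP parameters from direct binding. Mean ±SE of two experiments.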

In assay [3] the test system is Rattus norvegicus. As to the kind of experiment: Compound was tested for the vasopressor activity against phenoxybenzamine treated rats, after intravenous injection. Type of assay: functional. The gist of the method:
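Pressor response measured in rats pretreated with phenoxybenzamine.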

For assay [4], the system named is Rattus norvegicus. Briefly: Compound was tested for the antidiuretic activity against hydrated anaesthetized rats, after intravenous injection. The assay is classed as functional, Urine. The gist of the method: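 Hydrated, anaesthetized rats given intravenous injection; effect measured as change in urine conductivity, with arginine-vasopressin as standard.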

A short description of assay [5]: Ratio of antidiuretic potency vs vasopressor potency. Type of assay: functional, Urine. The gist of the method: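 Antidiuretic potency from urine conductivity change in hydrated anaesthetized rats after i.v. injection, vasopressor potency in phenoxybenzamine-treated rats, arginine-vasopressin as standard; ratio of the two potencies.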

Structures are written as SMILES. Positions of bridges follow the written chain, without caps; N, C: chain ends. Non-standard residues stand in square brackets, D forms with d. Residues, ends and D or L forms follow the SMILES beside them. NMeA = CN[C@@H](C)C(=O)O; Mpa = O=C(O)CCS; Sar = CNCC(=O)O

Sequence of Vasopressin V2 receptor (P48044 whole entry): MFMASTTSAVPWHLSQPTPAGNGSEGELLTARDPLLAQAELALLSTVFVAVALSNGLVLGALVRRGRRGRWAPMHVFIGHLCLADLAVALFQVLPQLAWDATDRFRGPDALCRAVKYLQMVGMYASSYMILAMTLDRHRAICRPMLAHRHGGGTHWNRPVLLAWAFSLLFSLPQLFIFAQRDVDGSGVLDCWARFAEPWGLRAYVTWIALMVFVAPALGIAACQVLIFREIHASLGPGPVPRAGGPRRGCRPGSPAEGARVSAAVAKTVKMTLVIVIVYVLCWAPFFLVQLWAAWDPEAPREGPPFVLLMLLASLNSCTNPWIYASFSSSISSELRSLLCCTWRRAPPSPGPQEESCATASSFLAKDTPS

Consider `C[C@@H](C(=O)N[C@@H](CCCN=C(N)N)C(=O)NCC(N)=O)N(C)C(=O)[C@@H]1CSSC[C@H](N)C(=O)N[C@@H](Cc2ccccc2)C(=O)N[C@@H](Cc2ccccc2)C(=O)N[C@@H](CCC(N)=O)C(=O)N[C@@H](CC(N)=O)C(=O)N1` (H-CFFQNC[NMeA]RG-NH2; disulfide 1-6) [listing 1 of 2 here], for which the Kd in assay [1] and in assay [2] was 110 nM each time.
Regarding `CN(CC(=O)N[C@H](CCCN=C(N)N)C(=O)NCC(N)=O)C(=O)[C@@H]1CSSCCC(=O)N[C@@H](Cc2ccc(O)cc2)C(=O)N[C@@H](Cc2ccccc2)C(=O)N[C@@H](CCC(N)=O)C(=O)N[C@@H](CC(N)=O)C(=O)N1` [listing 1 of 2 here], the Potency was 0.01 IU mg-1 in assay [3] and 214.5 IU mg-1 in assay [4]. For the same compound, the Ratio in assay [5] is listed as 2145.
Consider `CN(CC(=O)N[C@H](CCCN=C(N)N)C(=O)NCC(N)=O)C(=O)[C@@H]1CSSCCC(=O)N[C@@H](Cc2ccc(O)cc2)C(=O)N[C@@H](Cc2ccccc2)C(=O)N[C@@H](CCC(N)=O)C(=O)N[C@@H](CC(N)=O)C(=O)N1` [listing 2 of 2 here], for which the Kd (usually the concentration at which binding is half-saturated) in assay [1] was 160 nM; in assay [2] it was 8.7 nM.
`N=C(N)NCCC[C@H](NC(=O)[C@@H]1CCCN1C(=O)[C@@H]1CSSC[C@H](N)C(=O)N[C@@H](Cc2ccc(O)cc2)C(=O)N[C@@H](Cc2ccccc2)C(=O)N[C@@H](CCC(N)=O)C(=O)N[C@@H](CC(N)=O)C(=O)N1)C(=O)NCC(N)=O` [VASOPRESSIN] came in with a Potency in assay [4] of 323 IU mg-1.
In the case of `CN(CC(=O)N[C@@H](CCCN=C(N)N)C(=O)NCC(N)=O)C(=O)[C@@H]1CSSC[C@H](N)C(=O)N[C@@H](Cc2ccc(O)cc2)C(=O)N[C@@H](Cc2ccccc2)C(=O)N[C@@H](CCC(N)=O)C(=O)N[C@@H](CC(N)=O)C(=O)N1`, the Potency turned out to be 3.6 IU mg-1 in assay [3] and 188 IU mg-1 in assay [4]. Further, the Ratio in assay [5] is on record as 52.
With `C[C@@H](C(=O)N[C@H](CCCN=C(N)N)C(=O)NCC(N)=O)N(C)C(=O)[C@@H]1CSSC[C@H](N)C(=O)N[C@@H](Cc2ccc(O)cc2)C(=O)N[C@@H](Cc2ccccc2)C(=O)N[C@@H](CCC(N)=O)C(=O)N[C@@H](CC(N)=O)C(=O)N1` [listing 1 of 2 here], the Kd came to 280 nM in assay [1] and 21 nM in assay [2].
On to `CC(C)[C@@H]1NC(=O)[C@H](Cc2ccccc2)NC(=O)[C@H](Cc2ccc(O)cc2)NC(=O)[C@@H](N)CSSC[C@@H](C(=O)N(C)CC(=O)N[C@@H](CCCNC(=N)N)C(=O)NCC(N)=O)NC(=O)[C@H](CC(N)=O)NC1=O` (H-CYFVNC[Sar]RG-NH2; disulfide 1-6), for which the results for the Kd in assay [1] and in assay [2] were 110 nM and 9.4 nM, respectively.
Consider `CC(C)[C@@H]1NC(=O)[C@H](Cc2ccccc2)NC(=O)[C@H](Cc2ccc(O)cc2)NC(=O)CCSSC[C@@H](C(=O)N(C)CC(=O)N[C@@H](CCCN=C(N)N)C(=O)NCC(N)=O)NC(=O)[C@H](CC(N)=O)NC1=O` ([Mpa]YFVNC[Sar]RG-NH2; disulfide 1-6) [listing 1 of 2 here], for which the values for the Kd in assay [1] and in assay [2] were 27 nM and 1.4 nM, respectively.
As for `C[C@@H](C(=O)N[C@@H](CCCN=C(N)N)C(=O)NCC(N)=O)N(C)C(=O)[C@@H]1CSSC[C@H](N)C(=O)N[C@@H](Cc2ccc(O)cc2)C(=O)N[C@@H](Cc2ccccc2)C(=O)N[C@@H](CCC(N)=O)C(=O)N[C@@H](CC(N)=O)C(=O)N1`, the Potency is recorded as 10.6 IU mg-1 in assay [3] and 343 IU mg-1 in assay [4]. In addition, the Ratio in assay [5] is 32.
For `CC(C)[C@H]1NC(=O)[C@H](Cc2ccccc2)NC(=O)[C@@H](Cc2ccc(O)cc2)NC(=O)CCSSC[C@@H](C(=O)N(C)[C@@H](C)C(=O)N[C@@H](CCCN=C(N)N)C(=O)NCC(N)=O)NC(=O)[C@H](CC(N)=O)NC1=O`, the Potency in assay [3] came to 0.69 IU mg-1; in assay [4], 103 IU mg-1. Further, the Kd in assay [1] came out at 53 nM; in assay [2], 9.4 nM. The Ratio in assay [5] is on record as 150.
As for `CC(C)[C@@H]1NC(=O)[C@H](Cc2ccccc2)NC(=O)[C@H](Cc2ccc(O)cc2)NC(=O)[C@@H](N)CSSC[C@@H](C(=O)N(C)[C@@H](C)C(=O)N[C@@H](CCCNC(=N)N)C(=O)NCC(N)=O)NC(=O)[C@H](CC(N)=O)NC1=O` (H-CYFVNC[NMeA]RG-NH2; disulfide 1-6), the Kd in assay [1] was determined as 310 nM; in assay [2], 33 nM.
For `CN(CC(=O)N[C@@H](CCCNC(=N)N)C(=O)NCC(N)=O)C(=O)[C@@H]1CSSC[C@H](N)C(=O)N[C@@H](Cc2ccccc2)C(=O)N[C@@H](Cc2ccccc2)C(=O)N[C@@H](CCC(N)=O)C(=O)N[C@@H](CC(N)=O)C(=O)N1` (H-CFFQNC[Sar]RG-NH2; disulfide 1-6) the same measures were 170 nM and 44 nM.
Consider `CN(CC(=O)N[C@H](CCCN=C(N)N)C(=O)NCC(N)=O)C(=O)[C@@H]1CSSC[C@H](N)C(=O)N[C@@H](Cc2ccc(O)cc2)C(=O)N[C@@H](Cc2ccccc2)C(=O)N[C@@H](CCC(N)=O)C(=O)N[C@@H](CC(N)=O)C(=O)N1` [listing 1 of 2 here], for which the Potency in assay [3] is on record as 0.04 IU mg-1; in assay [4], 56 IU mg-1. Also, the Ratio in assay [5] stood at 1400.
On the same counts, the results for `C[C@@H](C(=O)N[C@@H](CCCN=C(N)N)C(=O)NCC(N)=O)N(C)C(=O)[C@@H]1CSSC[C@H](N)C(=O)N[C@@H](Cc2ccccc2)C(=O)N[C@@H](Cc2ccccc2)C(=O)N[C@@H](CCC(N)=O)C(=O)N[C@@H](CC(N)=O)C(=O)N1` (H-CFFQNC[NMeA]RG-NH2; disulfide 1-6) [listing 2 of 2 here] are 0.57 IU mg-1, 14.5 IU mg-1 and 25.
For the compound `CN(CC(=O)N[C@H](CCCN=C(N)N)C(=O)NCC(N)=O)C(=O)[C@@H]1CSSC[C@H](N)C(=O)N[C@@H](Cc2ccc(O)cc2)C(=O)N[C@@H](Cc2ccccc2)C(=O)N[C@@H](CCC(N)=O)C(=O)N[C@@H](CC(N)=O)C(=O)N1` [listing 2 of 2 here], the Kd in assay [1] stood at 420 nM; in assay [2], 10 nM.
Consider `C[C@@H](C(=O)N[C@H](CCCN=C(N)N)C(=O)NCC(N)=O)N(C)C(=O)[C@@H]1CSSCCC(=O)N[C@@H](Cc2ccc(O)cc2)C(=O)N[C@@H](Cc2ccccc2)C(=O)N[C@@H](CCC(N)=O)C(=O)N[C@@H](CC(N)=O)C(=O)N1` [listing 1 of 2 here], for which the Potency in assay [3] is recorded as 0.07 IU mg-1; in assay [4] it was 368.5 IU mg-1. The Ratio in assay [5] is 5260.
For `C[C@@H](C(=O)N[C@H](CCCN=C(N)N)C(=O)NCC(N)=O)N(C)C(=O)[C@@H]1CSSCCC(=O)N[C@@H](Cc2ccc(O)cc2)C(=O)N[C@@H](Cc2ccccc2)C(=O)N[C@@H](CCC(N)=O)C(=O)N[C@@H](CC(N)=O)C(=O)N1` [listing 2 of 2 here], the Kd is 290 nM in assay [1] and 51 nM in assay [2].
Take `CN(CC(=O)N[C@@H](CCCN=C(N)N)C(=O)NCC(N)=O)C(=O)[C@@H]1CSSC[C@H](N)C(=O)N[C@@H](Cc2ccccc2)C(=O)N[C@@H](Cc2ccccc2)C(=O)N[C@@H](CCC(N)=O)C(=O)N[C@@H](CC(N)=O)C(=O)N1` (H-CFFQNC[Sar]RG-NH2; disulfide 1-6): the Potency in assay [3] is given as 0.17 IU mg-1; in assay [4], 39.6 IU mg-1. Besides, the Ratio in assay [5] is on record as 230.
For `CC(C)[C@@H]1NC(=O)[C@H](Cc2ccccc2)NC(=O)[C@H](Cc2ccc(O)cc2)NC(=O)CCSSC[C@@H](C(=O)N(C)CC(=O)N[C@@H](CCCN=C(N)N)C(=O)NCC(N)=O)NC(=O)[C@H](CC(N)=O)NC1=O` ([Mpa]YFVNC[Sar]RG-NH2; disulfide 1-6) [listing 2 of 2 here], the Potency was 0.4 IU mg-1 in assay [3] and 552 IU mg-1 in assay [4]. For the same compound, in assay [5], the Ratio is 1380.
On the same counts, the results for `CC(C)[C@@H]1NC(=O)[C@H](Cc2ccccc2)NC(=O)[C@H](Cc2ccc(O)cc2)NC(=O)[C@@H](N)CSSC[C@@H](C(=O)N(C)CC(=O)N[C@@H](CCCN=C(N)N)C(=O)NCC(N)=O)NC(=O)[C@H](CC(N)=O)NC1=O` (H-CYFVNC[Sar]RG-NH2; disulfide 1-6) are 34.7 IU mg-1, 270 IU mg-1 and 8.
On the same counts, the results for `C[C@@H](C(=O)N[C@H](CCCN=C(N)N)C(=O)NCC(N)=O)N(C)C(=O)[C@@H]1CSSC[C@H](N)C(=O)N[C@@H](Cc2ccc(O)cc2)C(=O)N[C@@H](Cc2ccccc2)C(=O)N[C@@H](CCC(N)=O)C(=O)N[C@@H](CC(N)=O)C(=O)N1` [listing 2 of 2 here] are 0.11 IU mg-1, 69 IU mg-1 and 630.
